Laboratory results as given in ChEMBL document CHEMBL1126988, “Quinolone antibacterials containing the new 7-[3-(1-aminoethyl)-1- pyrrolidinyl] side chain: the effects of the 1-aminoethyl moiety and its stereochemical configurations on potency and in vivo efficacy” (J Med Chem, 1993).
pIC50: −log10 of the molar value. Values after ≈ are worked out from the molar mass of the structure shown.

Legend:
Escherichia coli [1] = test: Antibacterial activity in vitro against Escherichia coli Vogel; assay type: functional
Method in brief: (§1)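 Standard microtitration broth assay against a panel of 10 Gram-positive and Gram-negative organisms. MIC read in µg/mL and averaged over multiple experiments.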

Staphylococcus aureus [2] = test: Minimum inhibitory concentration was evaluated in vitro against Staphylococcus aureus H 228; assay type: functional; method in brief: as §1
Streptococcus pyogenes [3] = test: Compounds were evaluated in vivo for antibacterial activity for mouse protection against Streptococcus pyogenes C 203 after subcutaneous administration; assay type: functional; conditions: C 203, sc, read-out: PD50
Streptococcus pyogenes [4] = test: Compounds were evaluated in vivo for antibacterial activity for mouse protection against Streptococcus pyogenes C 203 after oral administration; assay type: functional; conditions: for ED50: C 203, po, read-out: PD50
Providencia rettgeri = test: Minimum inhibitory concentration was evaluated in vitro against Providencia rettgeri M1771; assay type: functional; method in brief: as §1
Escherichia coli [5] = test: Antibacterial activity against Escherichia coli Vogel after oral administration in mouse; assay type: functional; conditions: for ED50: Escherichia coli, po, read-out: PD50
Enterobacter cloacae = test: Minimum inhibitory concentration in vitro against Enterobacter cloacae MA 2646; assay type: functional
Staphylococcus aureus [6] = test: Minimum inhibitory concentration was evaluated in vitro against Staphylococcus aureus UC 76; assay type: functional; method in brief: as §1
DNA gyrase = DNA gyrase (Escherichia coli, UniProt P0AES4+P0AES6); test: Inhibition against DNA gyrase; assay type: protein-complex assay
Streptococcus pyogenes [7] = test: Antibacterial activity measured as mouse protection against Streptococcus pyogenes C 203 after subcutaneous administration; assay type: functional; conditions: for ED50: Streptococcus pyogenes, C 203, sc, read-out: PD50
Streptococcus pyogenes [8] = test: Minimum inhibitory concentration was evaluated in vitro against Streptococcus pyogenes C 203; assay type: functional; method in brief: as §1
Klebsiella pneumoniae = test: Minimum inhibitory concentration was evaluated in vitro against Klebsiella pneumoniae MGH2; assay type: functional; method in brief: as §1
Escherichia coli [9] = test: Antibacterial activity against Escherichia coli Vogel after subcutaneous administration in mouse; assay type: functional; conditions: for ED50: Escherichia coli, sc, read-out: PD50
Pseudomonas aeruginosa = test: Minimum inhibitory concentration was evaluated in vitro against Pseudomonas aeruginosa UI-18; assay type: functional; method in brief: as §1
Mus musculus [10] = species: Mus musculus; test: Compound was evaluated for phototoxicity no-effect dose in mouse; assay type: functional
Method in brief: (§2)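 Depilated female CD-1 mice, five per dose plus controls. Animals are dosed orally and then exposed daily to UV-A (320–400 nm) for 3 h, for up to 4 days or until a definite positive response. Redness or erythema relative to controls, read 24 h after irradiation, counts as positive. Reported as the highest dose with no effect (mg/kg).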

[11] = Clonogenic cytotoxicity against hamster V-79 cells; assay type: functional, Cricetulus griseus, V79
Method in brief: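 Chinese hamster V-79 cells grown overnight, then drug-treated for 3 h at 37 °C. Medium is replaced with fresh medium and cells are incubated 5 days to allow colony formation. IC50 (µg/mL) is the concentration inhibiting colony formation by 50% relative to control.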

Streptococcus pneumoniae [12] = test: Minimum inhibitory concentration was evaluated in vitro against Streptococcus pneumoniae SV-1; assay type: functional; method in brief: as §1
Enterococcus faecalis [13] = test: Minimum inhibitory concentration was evaluated in vitro against Enterococcus faecalis MGH-2; assay type: functional; method in brief: as §1
Enterococcus faecalis [14] = test: Antibacterial activity expressed as Minimum inhibitory concentration was evaluated in vitro against Enterococcus faecalis MGH-2; assay type: functional; method in brief: as §1
Mus musculus [15] = species: Mus musculus; test: Compounds were evaluated for phototoxicity no-effect dose in mouse; assay type: functional; method in brief: as §2
[16] = molecular target: DNA gyrase (Escherichia coli) (UniProt P0AES6+P0AES4); test: Initial inhibition as minimal concentration to induce cleavage of DNA gyrase complex; assay type: protein-complex assay
Method in brief: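 DNA gyrase isolated and purified from E. coli H560. Uses the initial cleavage method with relaxed Col E1 plasmid DNA as substrate. Read-out is the lowest drug concentration (µg/mL) giving detectable cleavage, seen by agarose gel electrophoresis with ethidium bromide staining. Averaged over multiple experiments, accurate to ±50%.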

Streptococcus pyogenes [17] = test: Antibacterial activity expressed as Minimum inhibitory concentration was evaluated in vitro against Streptococcus pyogenes C 203; assay type: functional; method in brief: as §1
Mus musculus [18] = species: Mus musculus; test: Compounds were evaluated for phototoxicity in mouse and phototoxicity no-effect dose was reported; assay type: functional; method in brief: as §2
Streptococcus pyogenes [19] = test: Compound was evaluated in vivo for antibacterial activity for mouse protection against Streptococcus pyogenes C 203 after subcutaneous administration; assay type: functional; conditions: sc, read-out: PD50
Streptococcus pneumoniae [20] = test: Antibacterial activity expressed as Minimum inhibitory concentration was evaluated in vitro against Streptococcus pneumoniae SV-1; assay type: functional
Method in brief: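 Standard microtitration broth MIC (μg/mL), averaged from multiple experiments; one of a 10-organism Gram-positive/Gram-negative panel.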

[21] = Escherichia coli, read-out: MIC
[22] = Staphylococcus aureus, read-out: MIC
[23] = Providencia rettgeri, read-out: MIC
[24] = Enterobacter cloacae, read-out: MIC
[25] = Klebsiella pneumoniae, read-out: MIC
[26] = Pseudomonas aeruginosa, read-out: MIC
[27] = Streptococcus pyogenes, read-out: MIC
[28] = Streptococcus pneumoniae, read-out: MIC
[29] = Enterococcus faecalis, read-out: MIC

Row | Compound | MIC (Escherichia coli [1]; [21]) | MIC (Staphylococcus aureus [2]; [22]) | MIC (Providencia rettgeri; [23]) | ED50 (Escherichia coli [5]) | MIC (Enterobacter cloacae; [24]) | MIC (Staphylococcus aureus [6]) | pIC50 (DNA gyrase) | ED50 (Streptococcus pyogenes [7]) | MIC (Streptococcus pyogenes [8]) | MIC (Staphylococcus aureus [2]) | MIC (Klebsiella pneumoniae; [25]) | MIC (Pseudomonas aeruginosa; [26]) | PD50 (Streptococcus pyogenes [4]) | Dose (Mus musculus [10]) | Cytotoxicity [11] | MIC (Streptococcus pneumoniae [12]) | MIC (Enterococcus faecalis [13]) | MIC (Staphylococcus aureus [6]; [22]) | ED50 (Escherichia coli [9]) | also measured
1 | CCNCC1CCN(c2c(F)cc3c(=O)c(C(=O)O)cn(C4CC4)c3c2F)C1 (stereo not drawn) [PD-117558] | 0.05 µg/mL (≈ 0.128 µM) | 0.025 µg/mL (≈ 0.0639 µM) | 0.2 µg/mL (≈ 0.511 µM) | 4 mg/kg | 0.1 µg/mL (≈ 0.255 µM) | – | – | – | – | – | – | – | – | – | – | – | – | – | – | ED50 (Streptococcus pyogenes [3]): 0.8 mg/kg; ED50 (Streptococcus pyogenes [4]): 1 mg/kg
2 | C[C@@H](N)[C@H]1CCN(c2nc3c(cc2F)c(=O)c(C(=O)O)cn3C2CC2)C1 (racemic) | 0.05 µg/mL (≈ 0.139 µM) | – | 0.2 µg/mL (≈ 0.555 µM) | – | 0.05 µg/mL (≈ 0.139 µM) | 0.025 µg/mL (≈ 0.0694 µM) | 5.16 | 5 mg/kg | 0.05 µg/mL (≈ 0.139 µM) | 0.2 µg/mL (≈ 0.555 µM) | 0.1 µg/mL (≈ 0.277 µM) | 0.8 µg/mL (≈ 2.22 µM) | 15 mg/kg | >100 mg/kg | 84 µg/mL | 0.05 µg/mL (≈ 0.139 µM) | 0.1 µg/mL (≈ 0.277 µM) | – | – | PD50 (Escherichia coli [9]): 1 mg/kg
3 | CCn1cc(C(=O)O)c(=O)c2cc(F)c(N3CC[C@@H]([C@@H](C)N)C3)c(F)c21 | 0.1 µg/mL (≈ 0.274 µM) | 0.1 µg/mL (≈ 0.274 µM) | 0.4 µg/mL (≈ 1.09 µM) | 15 mg/kg | 0.1 µg/mL (≈ 0.274 µM) | – | – | 2 mg/kg | – | – | 0.2 µg/mL (≈ 0.547 µM) | 1.6 µg/mL (≈ 4.38 µM) | – | – | – | – | – | 0.025 µg/mL (≈ 0.0684 µM) | 2 mg/kg | MIC (Streptococcus pyogenes [8]; [27]): 0.05 µg/mL (≈ 0.137 µM); ED50 (Streptococcus pyogenes [4]; Streptococcus pyogenes): 19 mg/kg; MIC (Enterococcus faecalis [14]): 0.1 µg/mL (≈ 0.274 µM); MIC (Streptococcus pneumoniae [12]; [28]): 0.05 µg/mL (≈ 0.137 µM)
4 | CN[C@H](C)[C@H]1CCN(c2c(F)cc3c(=O)c(C(=O)O)cn(C4CC4)c3c2OC)C1 (racemic) | 0.05 µg/mL (≈ 0.124 µM) | 0.013 µg/mL (≈ 0.0322 µM) | 0.2 µg/mL (≈ 0.496 µM) | 5 mg/kg | 0.05 µg/mL (≈ 0.124 µM) | – | – | 0.1 mg/kg | – | – | 0.1 µg/mL (≈ 0.248 µM) | 0.8 µg/mL (≈ 1.98 µM) | – | – | 33 µg/mL | – | – | 0.003 µg/mL (≈ 0.00744 µM) | 1 mg/kg | Dose (Mus musculus [15]): >100 mg/kg; Initial inhibition [16]: < 0.5 µg/mL; MIC (Streptococcus pneumoniae [12]; [28]): 0.003 µg/mL (≈ 0.00744 µM); MIC (Enterococcus faecalis [13]; [29]): 0.025 µg/mL (≈ 0.062 µM); MIC (Streptococcus pyogenes [17]): 0.003 µg/mL (≈ 0.00744 µM)
5 | CN[C@H](C)[C@H]1CCN(c2cc3c(cc2F)c(=O)c(C(=O)O)cn3C2CC2)C1 (mixture of isomers) | – | – | – | 7 mg/kg | – | 0.05 µg/mL | – | – | 0.05 µg/mL | 0.2 µg/mL | – | – | 7 mg/kg | – | 180 µg/mL | 0.05 µg/mL | 0.1 µg/mL | – | 1 mg/kg | MIC (Escherichia coli [1]): 0.2 µg/mL; PD50 (Streptococcus pyogenes [7]): 1 mg/kg; MIC (Klebsiella pneumoniae): 0.4 µg/mL; MIC (Pseudomonas aeruginosa): 1.6 µg/mL; MIC (Providencia rettgeri): 0.8 µg/mL; Phototoxicity (Mus musculus [18]): 100 mg/kg; MIC (Enterobacter cloacae): 0.2 µg/mL
6 | C[C@@H](N)[C@H]1CCN(c2nc3c(cc2F)c(=O)c(C(=O)O)cn3C2CC2)C1 (mixture of isomers) | – | – | – | – | – | 0.003 µg/mL | 5.68 | – | 0.013 µg/mL | 0.025 µg/mL | – | – | 3 mg/kg | 30 mg/kg | 33 µg/mL | 0.003 µg/mL | 0.013 µg/mL | – | – | MIC (Escherichia coli [1]): 0.025 µg/mL; MIC (Klebsiella pneumoniae): 0.05 µg/mL; PD50 (Escherichia coli [9]): 0.4 mg/kg; ED50 (Streptococcus pyogenes [19]): 1 mg/kg; MIC (Pseudomonas aeruginosa): 0.4 µg/mL; MIC (Providencia rettgeri): 0.1 µg/mL; PD50 (Escherichia coli [5]): 2 mg/kg; MIC (Enterobacter cloacae): 0.05 µg/mL
7 | NC1CCN(c2nc3c(cc2F)c(=O)c(C(=O)O)cn3C2CC2)C1 (stereo not drawn) | 0.013 µg/mL (≈ 0.0391 µM) | 0.2 µg/mL (≈ 0.602 µM) | 0.05 µg/mL (≈ 0.15 µM) | 2 mg/kg | 0.025 µg/mL (≈ 0.0752 µM) | – | 5.65 | 14 mg/kg | – | – | 0.025 µg/mL (≈ 0.0752 µM) | 0.1 µg/mL (≈ 0.301 µM) | – | >100 mg/kg | 98 µg/mL | – | – | 0.013 µg/mL (≈ 0.0391 µM) | 0.6 mg/kg | MIC (Streptococcus pyogenes [8]; [27]): 0.2 µg/mL (≈ 0.602 µM); MIC (Streptococcus pneumoniae [20]): 0.2 µg/mL (≈ 0.602 µM); ED50 (Streptococcus pyogenes [4]; Streptococcus pyogenes): 32 mg/kg; MIC (Enterococcus faecalis [13]; [29]): 0.2 µg/mL (≈ 0.602 µM)
